In the library only some 1.3% were active in any assay of this set; here they are far more common.
JMJD2C inh – inhibitors of human GASC-1 (JMJD2C) demethylase; Q9H3R0; GST-JMJD2C(1-420) H3K9me3 demethylation, DELFIA europium; inhibition, % at 2.35 µM; hit rate 0.069% among 330,000; AID 2099;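 active = more than half of a compound's replicate wells show inhibition beyond 50%, single wells judged on their own value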;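 also: signal counts dimethyl H3K9 product captured on neutravidin plate; 0% = median of DMSO wells and 100% = 0.3 times that DMSO median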
EP2 mod – modulates human prostaglandin E2 receptor EP2 signaling | EP2-expressing cells, cAMP HTRF FRET, PGE2 co-stimulation | induction, % at 25 µM | hit rate 0.83% among 260,000;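 active = compounds whose cAMP rise, as percent of the full-agonist control response, exceeds 60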;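 also: rat C6 glioma line stably carrying human EP2 under a CMV promoter; the protocol text gives 20 µM as final concentration; 100% = response of wells given 1 µM PGE2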
NR2E3 ag-1 – agonists of human nuclear receptor NR2E3 | Q9Y5X4 | GST-NR2E3/biotin-RetCOR TR-FRET, 1536-well | inhibition of corepressor binding, % at 4.78 µM | hit rate 0.12% among 320,000;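 active = percent inhibition above the cutoff of mean plus 3 SD of all tested compounds, set per screening campaign, cut at about 20% in these data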;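 also: 0% = DMSO wells and 100% = biotin wells as full block of FRET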
Target sequence (Q9Y5X4 whole entry, looked up): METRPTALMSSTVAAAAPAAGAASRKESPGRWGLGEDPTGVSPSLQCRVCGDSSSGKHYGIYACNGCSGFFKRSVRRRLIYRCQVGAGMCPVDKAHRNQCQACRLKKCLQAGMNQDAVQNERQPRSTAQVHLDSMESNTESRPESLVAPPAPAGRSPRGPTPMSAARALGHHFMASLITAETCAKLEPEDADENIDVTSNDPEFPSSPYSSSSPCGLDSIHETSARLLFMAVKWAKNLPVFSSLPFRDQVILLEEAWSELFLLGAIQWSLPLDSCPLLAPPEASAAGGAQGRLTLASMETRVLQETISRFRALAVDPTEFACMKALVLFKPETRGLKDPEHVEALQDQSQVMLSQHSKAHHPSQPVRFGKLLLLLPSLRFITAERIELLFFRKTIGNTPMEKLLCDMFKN
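Test system – NR2E3–RetCOR corepressor complex · Quantity – NR2E3 fusion 1.35 nM · Buffer or medium – Tris pH 7.5 · Incubation – Compound–protein incubation for 5 h at 4 °C · Technique – TR-FRET, Eu(K)-anti-GST donor, streptavidin-D2 acceptor, ex 340, em 617/671 nm · Evaluation – percent inhibition of 671/617 nm emission ratio versus biotin and DMSO controls · Plate – 1536-well format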
EP2 antag – inhibitors of human EP2 prostaglandin E2 receptor. P43116. C6 glioma cells expressing human EP2, cAMP TR-FRET; cells stimulated with saturating PGE2. inhibition, % at 25 µM. hit rate 0.52% among 260,000;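 active = percent inhibition above 40 after rounding to a whole number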;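 also: rat C6 glioma host cells with rolipram phosphodiesterase inhibitor present; the protocol text gives 20 µM as final concentration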
Furin inh – blocks human furin protease activity; P09958; purified furin, fluorogenic substrate cleavage; inhibition, % at 20 µM or 30 µM; hit rate 0.061% among 220,000; in the data active = inhibition above about 25%
NR2E3 ag-2 – agonists of human NR2E3 nuclear receptor | Q9Y5X4 | CHO-S Gal4-NCOR/VP16-NR2E3 two-hybrid, luciferase | inhibition of corepressor binding, % at 3.98 µM | hit rate 0.35% among 360,000 | AID 602229;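 active = inhibition above the mean of all tested compounds plus 3 SD, cut at about 70% in these data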;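 also: 0% = DMSO with NR2E3 transfected cells and 100% = cells lacking NR2E3 construct; higher means lower luciferase signal from less NR2E3 corepressor binding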
NR2E3 ag confirm – confirmation of human NR2E3 agonists | shares compounds with NR2E3 ag-2 | CHO-S mammalian two-hybrid NR2E3-NCOR, luciferase luminescence | inhibition, % at 3.98 µM | hit rate 51% among 2,300 | AID 624378;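 active = average inhibition above a cutoff equal to the mean inhibition of all tested compounds plus one SD, cut at about 70% in these data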;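 also: 0% = DMSO in NR2E3 cells and 100% = DMSO in cells lacking NR2E3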
VP16 counter – counter-screen for NR2E3 agonists: GAL4-VP16 reporter inhibitors. shares compounds with NR2E3 ag-2. CHO-S GAL4-VP16 luciferase reporter, luminescence. inhibition, % at 3.98 µM. hit rate 29% among 2,300. AID 624379;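 active = mean inhibition above a cutoff equal to the average over all tested compounds plus one standard deviation, cut at about 70% in these data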;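 also: luciferase from a UAS reporter driven by GAL4-VP16 transactivation; 0% = DMSO with VP16-transfected cells and 100% = DMSO with cells lacking VP16; higher means less reporter light so more repression of VP16 activity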
* marks the source's active call; other numbers are inactive results; . = not tested or not shown.

SMILES	JMJD2C inh	EP2 mod	NR2E3 ag-1	EP2 antag	Furin inh	NR2E3 ag-2	NR2E3 ag confirm	VP16 counter
CCN(CC(=O)Nc1ccc(NC(C)=O)cc1)C(=O)C1(c2ccc(Cl)cc2)CCC1	.	.	.	.	.	48	39	-4
Oc1ccccc1/C=N/NC(=S)NC1CC2CCC1C2 (stereo unspecified)	-9	-44	3	20	-1	48	-164	-101
COc1ccc(CCNc2nc(-c3ccccn3)cs2)cc1OC	9	-33	-1	5	-18	68	10	-40
Cc1ccc(NC(=S)/C(C#N)=C2/Nc3ccccc3S2)cc1	.	.	.	.	.	93*	99*	54
Cc1nc2ccccc2cc1OCc1ccc(Cl)cc1	-1	-10	2	5	-24	78*	92*	73*
O=C(Nc1ccccc1N1CCCC1)c1ccccc1F	6	.	-1	.	.	11	.	.
Cc1ccc(C)c(NC(=S)c2ccccn2)c1	-10	26	1	21	-23	54	-20	-75
COc1ccc2c(CC(=O)Nc3ncc(C)s3)coc2c1	-37	-3	7	5	-15	62	96*	-67
Cc1ccc(NC(=O)COC(=O)c2cccnc2)cc1Cl	.	-89	.	3	.	.	.	.
CC(C)Cn1c(N)c(C(=O)NCC2CCCO2)c2nc3ccccc3nc21 (stereo unspecified)	-6	28	4	10	-22	19	.	.
CCN=C1S/C(=C\c2cn(CC)c3ccccc23)C(=O)N1CC	5	33	0	4	3	-28	.	.
Cc1cc(C)cc(N=c2c([N+](=O)[O-])nn(-c3ccc4c(c3)OCCO4)n2O)c1	8	-8	-5	9	-18	50	61	12
CC1Cc2ccccc2N1C(=O)CSc1nnc(-c2ccc(F)cc2)o1 (stereo unspecified)	.	-23	.	8	.	.	.	.
COc1ccc(-c2ccc(SCC(=O)Nc3cc(C)on3)nn2)cc1	.	23	.	4	.	.	.	.
CC(=O)Nc1cccc(OCC(O)Cn2c(C)nc3ccccc32)c1 (stereo unspecified)	6	20	-1	7	-9	-7	.	.
COC(=O)c1c(NS(=O)(=O)c2cccs2)sc2c1CCCC2	0	4	-2	5	-14	-12	.	.
Nc1nc(N)nc(-c2cc(O)ccc2O)n1	4	.	-1	.	.	76*	85*	56
COc1ccc(CCN2C(=O)C(Oc3ccccc3C)C2c2ccc3c(c2)OCO3)cc1 (stereo unspecified)	3	30	3	4	-18	-7	.	.
Cc1cc(CSc2nc(C)cc(=O)[nH]2)c2ncccc2c1	5	16	-3	4	-15	86*	94*	72*
C=CCNc1nc(NCc2ccco2)nc(OCC)n1	0	35	-3	9	-29	-2	.	.
O=C(CCc1ccc(-c2ccc(F)cc2)o1)N1CCn2c(nnc2C2CC2)C1	.	-23	.	5	.	.	.	.
CCn1c(SCC(=O)Nc2ccc(N(C)C)cc2)nc2cccnc21	.	-37	.	1	.	.	.	.
Cc1nc2ccc(C(=O)N3CCn4c(nnc4C4CC4)C3)cc2nc1C	.	18	.	1	.	.	.	.
CCN(CC(=O)Nc1c(F)cccc1F)C(=O)c1ccc(N2CCCCC2)c([N+](=O)[O-])c1	-2	.	-2	.	.	57	34	39
Cc1cc(C)cc(NC(=O)COC(=O)c2cccnc2)c1	.	-11	.	5	.	.	.	.
SMILES	JMJD2C inh	EP2 mod	NR2E3 ag-1	EP2 antag	Furin inh	NR2E3 ag-2	NR2E3 ag confirm	VP16 counter
Cn1c(=O)[nH]c(=O)c2c1nc(N1CCN(CCO)CC1)n2Cc1cccc2ccccc12	.	-27	.	12	.	.	.	.
COc1ccc(CCNc2ccc(N3C(=O)CC(C)C3=O)cc2[N+](=O)[O-])cc1OC (stereo unspecified)	9	-26	2	4	-20	75*	57	73*
COc1ccccc1N(Cc1ccccc1)S(=O)(=O)c1cccc(C(=O)Nc2ccccn2)c1	-6	.	-2	.	.	-19	.	.
Clc1c(Cl)c(Cl)c2n[nH]nc2c1Cl	-14	-24	-4	12	-25	64	96*	81*
COc1ccc(NS(=O)(=O)c2ccc3oc4ccccc4c3c2)cn1	1	-27	5	-4	-20	88*	76*	63
Oc1ccc(-c2nc3cnccn3c2NCc2cccs2)cc1O	.	-50	.	5	.	.	.	.
CC1=C(C(=O)OC(C)C)C(c2ccccc2Br)NC(=O)N1 (stereo unspecified)	.	-9	.	7	.	.	.	.
O=C(Cc1ccc(F)cc1)N1CCC(n2nnc3ccccc3c2=O)CC1	.	-22	.	.	.	.	.	.
CCc1cccc(NS(=O)(=O)c2ccc3c(c2)n(C)c(=O)n3C)c1	-4	.	-1	.	.	64	58	44
Cc1ccc(Nc2nc(N/N=C/c3c[nH]c4ccccc34)nc(N3CCOCC3)n2)cc1	22	1	0	4	0	52	51	20
Cc1cccc2cc(C#N)c(SCC(=O)Nc3ccccc3Cl)nc12	.	38	.	16	.	.	.	.
Cc1ccc(CCNC(=O)Cn2nc(C)n3c(cc4sccc43)c2=O)cc1	.	-8	.	.	.	.	.	.
COc1ccc(C(=O)Nc2nc3ccccc3s2)c(OC)c1	-4	.	1	.	.	97*	89*	86*
O=C(Nc1cccc(C(F)(F)F)c1)N1CCC(c2nc(-c3ccc(F)cc3)no2)CC1	3	-11	3	9	-7	49	56	51
Cc1ccc(Nc2nc(NCc3cccs3)nc3ccsc23)c(C)c1	.	.	.	.	.	35	.	.
Cc1ccc(S(=O)(=O)Nc2ccc(Cl)cc2C(=O)c2ccccc2)cc1	-8	45	-1	7	-9	27	.	.
COc1ccc(CCNc2c(C)c(C)nc3ncnn23)cc1	-8	-8	1	8	-10	93*	94*	75*
CC(=O)OC[C@]12CC[C@H]3[C@@](C)(CC[C@H]4C(C)(C)CCC[C@]34C)[C@@H]1CC(C1=CC(=O)OC1O)O2 (stereo partly specified)	.	.	.	.	.	102*	100*	100*
Cc1c(C(=O)NCC(C)n2cncn2)[nH]c2c(Cl)cccc12 (stereo unspecified)	.	-35	.	7	.	.	.	.
CSc1ccccc1CNc1nc(NCC2CC2)nc2ccsc12	.	.	.	.	.	72*	60	47
CC(=NNC(=S)N1CCN(c2ccccn2)CC1)c1ccccn1	.	.	.	.	.	4	.	.
COc1ccccc1NC(=O)c1sc(NC(=O)c2cccc(F)c2)c(C#N)c1C	.	34	.	23	.	.	.	.

Source: PubChem BioAssay (several laboratories)
